The structures appear in SMILES notation. pIC50, pKi: −log10 of the molar value. Bounds are passed on as bounds.

Test [1] deals with T1, Protein cereblon/Signal transducer and activator of transcription 3 (Homo sapiens, UniProt P40763+Q96SW2). Put plainly: Protac activity at CRBN/STAT3 in human MOLM16 cells assessed as degradation of STAT3 incubated for 4 hrs by Western blot analysis. The test is classed as cell-based. The essentials:
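Molm-16 cells treated 4 h with serially diluted compound. Lysates immunoblotted (SDS–PAGE, PVDF, 5% blocker/TBST, chemiluminescence) for total STAT3 and pSTAT3 Y705. DC50 taken as the concentration reducing total STAT3 by 50%.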
A general note: In western blotting, separated proteins are transferred to a membrane and probed.

Test [2] deals with T1, Protein cereblon/Signal transducer and activator of transcription 3. Kind of test: Protac activity at CRBN/STAT3 in human SUDHL1 cells assessed as degradation of STAT3 incubated for 16 hrs by Western blot analysis. The format is cell-based.
Test [3] can be described thus: Antiproliferative activity against human MOLM16 cells assessed as reduction in cell viability incubated for 4 days by cell-titer glo luminescent assay. Conditions: MOLM16, 96 h. The test is classed as functional, cell-based. The method in brief:
(§1)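 Viability assay: cells incubated with serially diluted compounds for 4 days, viability read by CellTiter-Glo luminescence; IC50 from concentration–response.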

For the next test, the system named is SU-DHL-1. Kind of test: Antiproliferative activity against human SUDHL1 cells assessed as reduction in cell viability incubated for 4 days by cell-titer glo luminescent assay. The format is functional, cell-based. Conditions: SU-DHL-1, 96 h. The method in brief:
as §1

The target in test [4] is T2, Signal transducer and activator of transcription 3 (Homo sapiens, UniProt P40763). Put plainly: Binding affinity to recombinant human His/SUMO-tagged STAT3 (127 to 688 residues) expressed in Escherichia coli Rosetta (DE3) incubated for 1 hr by fluorescence polarization assay. On the technique in general: Fluorescence polarisation rises when a labelled molecule tumbles more slowly, as on binding a larger partner.

Test [5] has as its target T2, Signal transducer and activator of transcription 3. Kind of test: Potency index, ratio of Ki of CJ-887 to Ki of compound for binding affinity to recombinant human His/SUMO-tagged STAT3 (127 to 688 residues) expressed in Escherichia coli Rosetta (DE3) incubated for 1 hr by fluorescence polarization assay.

T1 sequence (P40763 whole entry): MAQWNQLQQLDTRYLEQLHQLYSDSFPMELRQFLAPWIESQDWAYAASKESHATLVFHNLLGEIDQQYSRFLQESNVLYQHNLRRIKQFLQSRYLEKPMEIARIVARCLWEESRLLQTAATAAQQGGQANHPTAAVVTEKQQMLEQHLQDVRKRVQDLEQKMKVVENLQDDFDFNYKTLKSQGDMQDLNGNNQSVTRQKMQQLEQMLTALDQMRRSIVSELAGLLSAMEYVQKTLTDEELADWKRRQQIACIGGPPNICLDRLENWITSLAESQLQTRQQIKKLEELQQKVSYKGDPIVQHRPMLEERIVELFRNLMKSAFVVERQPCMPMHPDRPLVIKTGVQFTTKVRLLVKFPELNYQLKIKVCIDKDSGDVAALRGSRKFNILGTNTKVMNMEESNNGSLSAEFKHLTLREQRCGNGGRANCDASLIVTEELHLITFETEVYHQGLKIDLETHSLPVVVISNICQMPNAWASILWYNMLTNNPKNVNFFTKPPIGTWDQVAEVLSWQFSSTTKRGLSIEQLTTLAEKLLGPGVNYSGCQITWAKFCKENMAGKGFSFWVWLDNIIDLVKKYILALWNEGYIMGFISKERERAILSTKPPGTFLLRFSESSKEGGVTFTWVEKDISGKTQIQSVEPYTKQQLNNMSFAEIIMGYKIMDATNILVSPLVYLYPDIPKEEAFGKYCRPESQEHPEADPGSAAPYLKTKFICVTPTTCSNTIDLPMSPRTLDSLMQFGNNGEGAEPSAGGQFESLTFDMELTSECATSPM
T1 sequence (Q96SW2 whole entry): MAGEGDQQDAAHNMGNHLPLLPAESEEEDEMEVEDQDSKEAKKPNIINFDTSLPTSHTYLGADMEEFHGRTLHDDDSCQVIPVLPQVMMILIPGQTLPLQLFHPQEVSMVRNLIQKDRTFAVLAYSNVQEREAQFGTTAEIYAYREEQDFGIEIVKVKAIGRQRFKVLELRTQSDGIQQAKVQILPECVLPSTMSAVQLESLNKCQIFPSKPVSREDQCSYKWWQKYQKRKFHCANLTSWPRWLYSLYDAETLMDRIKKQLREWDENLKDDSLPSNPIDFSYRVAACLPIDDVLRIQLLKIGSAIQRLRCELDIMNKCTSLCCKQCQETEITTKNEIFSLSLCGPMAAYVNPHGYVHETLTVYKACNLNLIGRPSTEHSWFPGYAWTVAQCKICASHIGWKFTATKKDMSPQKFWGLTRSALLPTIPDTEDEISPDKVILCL
T2 sequence (P40763 whole entry, the tested form may be a part): as the sequence (P40763 whole entry) above

The DC50 is the midpoint of the concentration-degradation curve. In general, pIC50 refers to −log10 of the IC50, conventionally taken in molar units. In the case of `CNC(=O)[C@H](CCC(N)=O)NC(=O)[C@@H]1CC[C@@H]2CCN(C(=O)CCCCCC#Cc3cccc4c3CN(C3CCC(=O)NC3=O)C4=O)C[C@H](NC(=O)c3cc4cc(C(F)(F)P(=O)(O)O)ccc4[nH]3)C(=O)N21` (stereo partly drawn), the DC50 in test [1] was found to be 640 nM; in test [2], 890 nM. In addition, the pIC50 in test [3] was 6.65; in the test with SU-DHL-1, less than 5.00.

By pKi is commonly meant the negative decadic logarithm of the Ki, by convention in mol/L. Take `CN1CC[C@H]2CC[C@@H](C(=O)N[C@@H](CCC(N)=O)C(=O)NCc3ccccc3)N2C(=O)[C@@H](NC(=O)c2cc3cc(C(F)(F)P(=O)(O)O)ccc3[nH]2)C1`: the pKi in test [4] is 7.85.

On to `NC(=O)CC[C@H](NC(=O)[C@@H]1CC[C@@H]2CCN(C(=O)CCN3CCC(C#Cc4cccc5c4CN(C4CCC(=O)NC4=O)C5=O)CC3)C[C@H](NC(=O)c3cc4cc(C(F)(F)P(=O)(O)O)ccc4[nH]3)C(=O)N21)C(=O)NC(c1ccccc1)c1ccccc1` (stereo partly drawn), for which the DC50 in test [1] was found to be 2470 nM. For the same compound, the pIC50 in test [3] is 6.44.

In the case of `NC(=O)CC[C@H](NC(=O)[C@@H]1CC[C@@H]2CCN(C(=O)c3cnn(CCCC#Cc4cccc5c4CN(C4CCC(=O)NC4=O)C5=O)c3)C[C@H](NC(=O)c3cc4cc(C(F)(F)P(=O)(O)O)ccc4[nH]3)C(=O)N21)C(=O)NC(c1ccccc1)c1ccccc1` (stereo partly drawn), the DC50 in test [1] amounted to 180 nM. For the same compound, in test [3], the pIC50 was 6.62.

For `NC(=O)CC[C@H](NC(=O)[C@@H]1CC[C@@H]2CCN(C(=O)CCCn3cc(C#Cc4cccc5c4CN(C4CCC(=O)NC4=O)C5=O)cn3)C[C@H](NC(=O)c3cc4cc(C(F)(F)P(=O)(O)O)ccc4[nH]3)C(=O)N21)C(=O)NC(c1ccccc1)c1ccccc1` (stereo partly drawn), in test [1], the DC50 came out at 250 nM. In addition, the pIC50 in test [3] is 6.63.

Regarding `NC(=O)CC[C@H](NC(=O)[C@@H]1CC[C@@H]2CCN(C(=O)OCCCCC#Cc3cccc4c3CN(C3CCC(=O)NC3=O)C4=O)C[C@H](NC(=O)c3cc4cc(C(F)(F)P(=O)(O)O)ccc4[nH]3)C(=O)N21)C(=O)NC(c1ccccc1)c1ccccc1` (stereo partly drawn), the DC50 stood at 240 nM in test [1] and 49 nM in test [2]. Moreover, the pIC50 was 6.89 in test [3] and 5.63 with SU-DHL-1.

Turning to `CC(=O)N1CC[C@H]2CC[C@@H](C(=O)N[C@@H](CCC(N)=O)C(=O)NC(c3ccccc3)c3ccccc3)N2C(=O)[C@@H](NC(=O)c2cc3cc(OP(=O)(O)O)ccc3[nH]2)C1`, in test [4], the pKi was 7.48.

Consider `NC(=O)CC[C@H](NC(=O)[C@@H]1CC[C@@H]2CCN(C(=O)CCCCCC#Cc3ccc4c(c3)CN(C3CCC(=O)NC3=O)C4=O)C[C@H](NC(=O)c3cc4cc(C(F)(F)P(=O)(O)O)ccc4[nH]3)C(=O)N21)C(=O)NC(c1ccccc1)c1ccccc1` (stereo partly drawn), for which the DC50 in test [1] amounted to 410 nM. Moreover, the pIC50 in test [3] is 6.98.

`NC(=O)CC[C@H](NC(=O)[C@@H]1CC[C@@H]2CCN(C(=O)N3CCC(CCC#Cc4cccc5c4CN(C4CCC(=O)NC4=O)C5=O)CC3)C[C@H](NC(=O)c3cc4cc(C(F)(F)P(=O)(O)O)ccc4[nH]3)C(=O)N21)C(=O)NC(c1ccccc1)c1ccccc1` (stereo partly drawn): the DC50 in test [1] amounted to 180 nM. Further, the pIC50 in test [3] is 7.00.

Consider `NC(=O)CC[C@H](NC(=O)[C@@H]1CC[C@@H]2CCN(C(=O)CC(=O)N3CCC(C#Cc4cccc5c4CN(C4CCC(=O)NC4=O)C5=O)CC3)C[C@H](NC(=O)c3cc4cc(C(F)(F)P(=O)(O)O)ccc4[nH]3)C(=O)N21)C(=O)NC(c1ccccc1)c1ccccc1` (stereo partly drawn), for which the DC50 in test [1] was determined as 380 nM. The pIC50 in test [3] was 7.17.

Turning to `NC(=O)CC[C@H](NC(=O)[C@@H]1CC[C@@H]2CCN(C(=O)CCCCCCNc3cccc4c3CN(C3CCC(=O)NC3=O)C4=O)C[C@H](NC(=O)c3cc4cc(C(F)(F)P(=O)(O)O)ccc4[nH]3)C(=O)N21)C(=O)NC(c1ccccc1)c1ccccc1` (stereo partly drawn), the DC50 in test [1] is 90 nM. The pIC50 in test [3] was 7.23.

Turning to `NC(=O)CC[C@H](NC(=O)[C@@H]1CC[C@@H]2CCN(CCCCCCC#Cc3cccc4c3CN(C3CCC(=O)NC3=O)C4=O)C[C@H](NC(=O)c3cc4cc(C(F)(F)P(=O)(O)O)ccc4[nH]3)C(=O)N21)C(=O)NC(c1ccccc1)c1ccccc1` (stereo partly drawn), the DC50 in test [1] came to 650 nM; in test [2], 919 nM. For the same compound, the pIC50 is 6.83 in test [3] and less than 5.00 with SU-DHL-1.

In the case of `CC(=O)N1CC[C@H]2CC[C@@H](C(=O)N[C@@H](CCC(N)=O)C(=O)NCc3ccccc3)N2C(=O)[C@@H](NC(=O)c2cc3cc(C(F)(F)P(=O)(O)O)ccc3[nH]2)C1`, the pKi in test [4] is 7.85.

`NC(=O)CC[C@H](NC(=O)[C@@H]1CC[C@@H]2CCN(C(=O)CCCCCCC#Cc3cccc4c3CN(C3CCC(=O)NC3=O)C4=O)C[C@H](NC(=O)c3cc4cc(C(F)(F)P(=O)(O)O)ccc4[nH]3)C(=O)N21)C(=O)NC(c1ccccc1)c1ccccc1` (stereo partly drawn): the DC50 in test [1] was determined as 90 nM. Further, in test [3], the pIC50 was 7.60.

Regarding `NC(=O)CC[C@H](NC(=O)[C@@H]1CC[C@@H]2CCN(C(=O)CCCCC#Cc3cccc4c3CN(C3CCC(=O)NC3=O)C4=O)C[C@H](NC(=O)c3cc4cc(C(F)(F)P(=O)(O)O)ccc4[nH]3)C(=O)N21)C(=O)NC(c1ccccc1)c1ccccc1` (stereo partly drawn), the DC50 in test [1] worked out at 260 nM. In addition, the pIC50 in test [3] was 7.11.

For `NC(=O)CC[C@H](NC(=O)[C@@H]1CC[C@@H]2CCCC[C@H](NC(=O)c3cc4cc(OP(=O)(O)O)ccc4[nH]3)C(=O)N21)C(=O)NCc1ccccc1`, the pKi in test [4] was 7.60. Besides, in test [5], the Ratio Ki amounted to 2.

`NC(=O)CC[C@H](NC(=O)[C@@H]1CC[C@@H]2CCN(C(=O)CCCCCC#Cc3cccc4c3CN(C3CCC(=O)NC3=O)C4=O)C[C@H](NC(=O)c3cc4cc(C(F)(F)P(=O)(O)O)ccc4[nH]3)C(=O)N21)C(=O)NCc1ccccc1` (stereo partly drawn): the values for the DC50 in test [1] and in test [2] were 220 nM and 55 nM, respectively. In addition, the pIC50 in test [3] is 6.68; in the test on SU-DHL-1, 5.49.

Regarding `NC(=O)CC[C@H](NC(=O)[C@@H]1CC[C@@H]2CCN(C(=O)CCCCCCCc3cccc4c3CN(C3CCC(=O)NC3=O)C4=O)C[C@H](NC(=O)c3cc4cc(C(F)(F)P(=O)(O)O)ccc4[nH]3)C(=O)N21)C(=O)NC(c1ccccc1)c1ccccc1` (stereo partly drawn), the DC50 in test [1] was found to be 160 nM. Besides, in test [3], the negative logarithm of the IC50 (pIC50) was 7.20.

`NC(=O)CC[C@H](NC(=O)[C@@H]1CC[C@@H]2CCN(C(=O)CCCCCCCCC#Cc3cccc4c3CN(C3CCC(=O)NC3=O)C4=O)C[C@H](NC(=O)c3cc4cc(C(F)(F)P(=O)(O)O)ccc4[nH]3)C(=O)N21)C(=O)NC(c1ccccc1)c1ccccc1` (stereo partly drawn): in test [1], the DC50 was 150 nM. The pIC50 in test [3] was 7.38.

Turning to `NC(=O)CC[C@H](NC(=O)[C@@H]1CC[C@@H]2CCN(C(=O)CCCCCC#Cc3ccc4c(c3)C(=O)N(C3CCC(=O)NC3=O)C4)C[C@H](NC(=O)c3cc4cc(C(F)(F)P(=O)(O)O)ccc4[nH]3)C(=O)N21)C(=O)NC(c1ccccc1)c1ccccc1` (stereo partly drawn), the DC50 in test [1] is 360 nM. Further, the pIC50 in test [3] was 6.15.

For the compound `CC(=O)N1CC[C@H]2CC[C@@H](C(=O)N[C@@H](CCC(N)=O)C(=O)NC(c3ccccc3)c3ccccc3)N2C(=O)[C@@H](NC(=O)c2cc3cc(CP(=O)(O)O)ccc3[nH]2)C1`, in test [4], the negative logarithm of the Ki (pKi) is 6.23.

Take `CN1CC[C@H]2CC[C@@H](C(=O)N[C@@H](CCC(N)=O)C(=O)NC(c3ccccc3)c3ccccc3)N2C(=O)[C@@H](NC(=O)c2cc3cc(C(F)(F)P(=O)(O)O)ccc3[nH]2)C1`: the pKi in test [4] was 7.92.

For `CC(=O)N1CC[C@H]2CC[C@@H](C(=O)N[C@@H](CCC(N)=O)C(=O)NC(c3ccccc3)c3ccccc3)N2C(=O)[C@@H](NC(=O)/C=C(\C)c2ccc(C(F)(F)P(=O)(O)O)cc2)C1`, the pKi in test [4] is 6.79.

The values are drawn from ChEMBL document CHEMBL4354826, “Structure-Based Discovery of SD-36 as a Potent, Selective, and Efficacious PROTAC Degrader of STAT3 Protein” (J Med Chem, 2019).
